Measurements published in ChEMBL document CHEMBL4689842, “EUbOPEN Chemogenomics Library wave 1” (2021).
Values joined by “and” are separate entries in the source; they are usually repeats but may differ in a detail not shown here. Equal entries are not always repeated.

Tested on: Fibroblast
Assay: Multiplex assay against human fibroblast
Type: toxicity, cell-based
Summary of the method: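 Live cells were stained at seeding with Hoechst33342, BioTracker Green Microtubule Cytoskeleton Dye, MitoTracker Red and Annexin V Alexa Fluor 680. Following compound addition, they were imaged on a CQ1 microscope at 37°C and 5% CO2 and gated by CellPathfinder machine learning into Hoechst high-intensity objects or normal cells, with normal cells split into healthy, pyknosed or fragmented nuclei and pyknosed cells into mitotic or apoptotic. Tubulin, mitochondrial-mass and membrane-permeability phenotypes are per cents of healthy-nucleus cells.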

[1] = 12 h, 1 µM, compound concentration 1 uM, replicate 1
[2] = 12 h, 1 µM, compound concentration 1 uM, replicate 2
[3] = 12 h, 10 µM, compound concentration 10 uM, replicate 1
[4] = 12 h, 10 µM, compound concentration 10 uM, replicate 2
[5] = 24 h, 1 µM, compound concentration 1 uM, replicate 1
[6] = 24 h, 1 µM, compound concentration 1 uM, replicate 2
[7] = 24 h, 10 µM, compound concentration 10 uM, replicate 1
[8] = 24 h, 10 µM, compound concentration 10 uM, replicate 2
[9] = 48 h, 10 µM, compound concentration 10 uM, replicate 1
[10] = 48 h, 10 µM, compound concentration 10 uM, replicate 2

Structure (SMILES): CN[C@@H]1C[C@H]2O[C@@](C)([C@@H]1OC)n1c3ccccc3c3c4c(c5c6ccccc6n2c5c31)C(=O)NC4 [STAUROSPORINE]
- Population Apoptotic (%) [1]: 75%
- Population Fragmented Nuclei (%) [1]: 41%
- Population Healthy Nuclei (%) [1]: 14%
- Population Hoechst High Intensity Objects (%) [1]: 31%
- Population Membrane Permeable-Phenotype (%) [1]: 13%
- Population Mitochondria Different-Phenotype (%) [1]: 2%
- Population Mitotic Cells (%) [1]: 24%
- Population Normal (%) [1]: 68%
- Population Pyknosed Nuclei (%) [1]: 43%
- Population Tubulin-Different-Phenotype (%) [1]: 10%
- Population Apoptotic (%) [2]: 71%
- Population Fragmented Nuclei (%) [2]: 48%
- Population Healthy Nuclei (%) [2]: 19%
- Population Hoechst High Intensity Objects (%) [2]: 46%
- Population Membrane Permeable-Phenotype (%) [2]: 47%
- Population Mitochondria Different-Phenotype (%) [2]: 11%
- Population Mitotic Cells (%) [2]: 28%
- Population Normal (%) [2]: 53%
- Population Pyknosed Nuclei (%) [2]: 32%
- Population Tubulin-Different-Phenotype (%) [2]: 11%
- Population Apoptotic (%) [3]: 84% and 63% and 86%
- Population Fragmented Nuclei (%) [3]: 30% and 31% and 36%
- Population Healthy Nuclei (%) [3]: 9% and 21% and 10%
- Population Hoechst High Intensity Objects (%) [3]: 26% and 29% and 21%
- Population Mitochondria Different-Phenotype (%) [3]: 0% and 3% and 5%
- Population Mitotic Cells (%) [3]: 15% and 36% and 13%
- Population Normal (%) [3]: 73%
- Population Pyknosed Nuclei (%) [3]: 59% and 46% and 52%
- Population Tubulin-Different-Phenotype (%) [3]: 15% and 5%
- Population Apoptotic (%) [4]: 77% and 73%
- Population Fragmented Nuclei (%) [4]: 48% and 26% and 42%
- Population Healthy Nuclei (%) [4]: 14% and 15% and 12%
- Population Hoechst High Intensity Objects (%) [4]: 43% and 15%
- Population Mitotic Cells (%) [4]: 22% and 26%
- Population Normal (%) [4]: 56% and 84%
- Population Pyknosed Nuclei (%) [4]: 37% and 57% and 45%
- Population Apoptotic (%) [5]: 85%
- Population Fragmented Nuclei (%) [5]: 61%
- Population Healthy Nuclei (%) [5]: 2%
- Population Hoechst High Intensity Objects (%) [5]: 21%
- Population Membrane Permeable-Phenotype (%) [5]: 16%
- Population Mitochondria Different-Phenotype (%) [5]: 0%
- Population Mitotic Cells (%) [5]: 14%
- Population Pyknosed Nuclei (%) [5]: 35%
- Population Tubulin-Different-Phenotype (%) [5]: 16%
- Population Apoptotic (%) [6]: 74%
- Population Fragmented Nuclei (%) [6]: 58%
- Population Healthy Nuclei (%) [6]: 11%
- Population Hoechst High Intensity Objects (%) [6]: 34%
- Population Membrane Permeable-Phenotype (%) [6]: 30%
- Population Mitochondria Different-Phenotype (%) [6]: 10%
- Population Mitotic Cells (%) [6]: 25%
- Population Normal (%) [6]: 65%
- Population Pyknosed Nuclei (%) [6]: 30%
- Population Tubulin-Different-Phenotype (%) [6]: 0%
- Population Apoptotic (%) [7]: 92% and 84% and 87%
- Population Fragmented Nuclei (%) [7]: 51% and 58% and 59%
- Population Healthy Nuclei (%) [7]: 6% and 7%
- Population Hoechst High Intensity Objects (%) [7]: 18% and 20% and 22%
- Population Membrane Permeable-Phenotype (%) [7]: 30% and 25% and 11%
- Population Mitochondria Different-Phenotype (%) [7]: 0% and 3%
- Population Mitotic Cells (%) [7]: 7% and 15% and 12%
- Population Normal (%) [7]: 81% and 79% and 77%
- Population Pyknosed Nuclei (%) [7]: 41% and 34%
- Population Apoptotic (%) [8]: 72% and 88% and 77%
- Population Healthy Nuclei (%) [8]: 20% and 46% and 37%
- Population Hoechst High Intensity Objects (%) [8]: 38% and 27% and 26%
- Population Membrane Permeable-Phenotype (%) [8]: 47% and 100% and 92%
- Population Mitotic Cells (%) [8]: 27% and 11% and 22%
- Population Normal (%) [8]: 61% and 72% and 73%
- Population Pyknosed Nuclei (%) [8]: 26% and 36% and 38%
- Population Apoptotic (%) [9]: 88% and 84%
- Population Fragmented Nuclei (%) [9]: 60% and 64%
- Population Healthy Nuclei (%) [9]: 14% and 23%
- Population Hoechst High Intensity Objects (%) [9]: 34% and 36%
- Population Membrane Permeable-Phenotype (%) [9]: 40% and 37%
- Population Mitochondria Different-Phenotype (%) [9]: 6% and 16%
- Population Mitotic Cells (%) [9]: 11% and 15%
- Population Normal (%) [9]: 65% and 63%
- Population Pyknosed Nuclei (%) [9]: 25% and 12%
- Population Tubulin-Different-Phenotype (%) [9]: 53% and 54%
- Population Apoptotic (%) [10]: 91% and 83%
- Population Fragmented Nuclei (%) [10]: 79% and 82%
- Population Healthy Nuclei (%) [10]: 10% and 8%
- Population Hoechst High Intensity Objects (%) [10]: 44% and 33%
- Population Membrane Permeable-Phenotype (%) [10]: 33% and 58%
- Population Mitochondria Different-Phenotype (%) [10]: 8% and 0%
- Population Mitotic Cells (%) [10]: 8% and 16%
- Population Normal (%) [10]: 55% and 66%
- Population Pyknosed Nuclei (%) [10]: 10% and 8%
- Population Tubulin-Different-Phenotype (%) [10]: 58% and 66%

Structure (SMILES): CN1CCN(C(=O)C(C)(C)c2ccc(C(=O)Nc3cn4cc(-c5cc(C(C)(C)C)cc(C(C)(C)C)c5)ccc4n3)cc2)CC1 [T3-CLK-N]
- Population Apoptotic (%) [1]: 84%
- Population Fragmented Nuclei (%) [1]: 34%
- Population Healthy Nuclei (%) [1]: 52%
- Population Hoechst High Intensity Objects (%) [1]: 19%
- Population Membrane Permeable-Phenotype (%) [1]: 8%
- Population Mitochondria Different-Phenotype (%) [1]: 1%
- Population Mitotic Cells (%) [1]: 16%
- Population Normal (%) [1]: 80%
- Population Pyknosed Nuclei (%) [1]: 13%
- Population Tubulin-Different-Phenotype (%) [1]: 3%
- Total Cell Count [1]: 237
- Population Apoptotic (%) [2]: 42%
- Population Fragmented Nuclei (%) [2]: 44%
- Population Healthy Nuclei (%) [2]: 44%
- Population Hoechst High Intensity Objects (%) [2]: 26%
- Population Membrane Permeable-Phenotype (%) [2]: 14%
- Population Mitochondria Different-Phenotype (%) [2]: 11%
- Population Mitotic Cells (%) [2]: 57%
- Population Normal (%) [2]: 73%
- Population Pyknosed Nuclei (%) [2]: 11%
- Population Tubulin-Different-Phenotype (%) [2]: 22%
- Total Cell Count [2]: 83
- Population Apoptotic (%) [3]: 78%
- Population Fragmented Nuclei (%) [3]: 39%
- Population Healthy Nuclei (%) [3]: 45%
- Population Hoechst High Intensity Objects (%) [3]: 16%
- Population Membrane Permeable-Phenotype (%) [3]: 23%
- Population Mitochondria Different-Phenotype (%) [3]: 1%
- Population Mitotic Cells (%) [3]: 21%
- Population Normal (%) [3]: 83%
- Population Pyknosed Nuclei (%) [3]: 14%
- Population Tubulin-Different-Phenotype (%) [3]: 21%
- Total Cell Count [3]: 260
- Population Apoptotic (%) [4]: 50%
- Population Fragmented Nuclei (%) [4]: 40%
- Population Healthy Nuclei (%) [4]: 30%
- Population Hoechst High Intensity Objects (%) [4]: 39%
- Population Membrane Permeable-Phenotype (%) [4]: 30%
- Population Mitochondria Different-Phenotype (%) [4]: 23%
- Population Mitotic Cells (%) [4]: 50%
- Population Normal (%) [4]: 60%
- Population Pyknosed Nuclei (%) [4]: 28%
- Population Tubulin-Different-Phenotype (%) [4]: 23%
- Total Cell Count [4]: 69
- Population Apoptotic (%) [5]: 73%
- Population Fragmented Nuclei (%) [5]: 31%
- Population Healthy Nuclei (%) [5]: 51%
- Population Hoechst High Intensity Objects (%) [5]: 16%
- Population Membrane Permeable-Phenotype (%) [5]: 9%
- Population Mitochondria Different-Phenotype (%) [5]: 2%
- Population Mitotic Cells (%) [5]: 26%
- Population Normal (%) [5]: 83%
- Population Pyknosed Nuclei (%) [5]: 16%
- Population Tubulin-Different-Phenotype (%) [5]: 6%
- Total Cell Count [5]: 243
- Population Apoptotic (%) [6]: 40%
- Population Fragmented Nuclei (%) [6]: 42%
- Population Healthy Nuclei (%) [6]: 48%
- Population Hoechst High Intensity Objects (%) [6]: 28%
- Population Membrane Permeable-Phenotype (%) [6]: 11%
- Population Mitochondria Different-Phenotype (%) [6]: 11%
- Population Mitotic Cells (%) [6]: 60%
- Population Normal (%) [6]: 71%
- Population Pyknosed Nuclei (%) [6]: 8%
- Population Tubulin-Different-Phenotype (%) [6]: 11%
- Total Cell Count [6]: 78
- Population Apoptotic (%) [7]: 82%
- Population Fragmented Nuclei (%) [7]: 32%
- Population Healthy Nuclei (%) [7]: 54%
- Population Hoechst High Intensity Objects (%) [7]: 10%
- Population Membrane Permeable-Phenotype (%) [7]: 22%
- Population Mitochondria Different-Phenotype (%) [7]: 5%
- Population Mitotic Cells (%) [7]: 17%
- Population Normal (%) [7]: 89%
- Population Tubulin-Different-Phenotype (%) [7]: 30%
- Total Cell Count [7]: 245
- Population Apoptotic (%) [8]: 33%
- Population Fragmented Nuclei (%) [8]: 55%
- Population Healthy Nuclei (%) [8]: 30%
- Population Hoechst High Intensity Objects (%) [8]: 38%
- Population Membrane Permeable-Phenotype (%) [8]: 38%
- Population Mitochondria Different-Phenotype (%) [8]: 15%
- Population Mitotic Cells (%) [8]: 66%
- Population Normal (%) [8]: 61%
- Population Pyknosed Nuclei (%) [8]: 13%
- Population Tubulin-Different-Phenotype (%) [8]: 23%
- Total Cell Count [8]: 70
